Experimental data reported in ChEMBL document CHEMBL4007382 (Eur J Med Chem, 2017).

Columns and labels:
Mus musculus [1] = assay: Cardiotoxicity in Kunming mouse assessed as change in heart rate at 20 mg/kg, ip measured after 23 mins by electrocardiogram (reference value: -44.9 +/- 14.57); type: toxicity, organism-based; settings: in vivo
Mus musculus [2] = assay: Cardiotoxicity in Kunming mouse assessed as change in heart rate at 20 mg/kg, ip measured after 31 mins by electrocardiogram (reference value: -42.8 +/- 29.79); type: toxicity, organism-based; settings: in vivo
Mus musculus [3] = assay: Cardiotoxicity in Kunming mouse assessed as change in heart rate at 20 mg/kg, ip measured after 26 mins by electrocardiogram (reference value: -46.48 +/- 17.52); type: toxicity, organism-based; settings: in vivo
Mus musculus [4] = assay: Cardiotoxicity in Kunming mouse assessed as change in heart rate at 20 mg/kg, ip measured after 24 mins by electrocardiogram (reference value: -44.48 +/- 12.38); type: toxicity, organism-based; settings: in vivo, 0.4 h
Mus musculus [5] = assay: Cardiotoxicity in Kunming mouse assessed as change in heart rate at 20 mg/kg, ip measured after 15 mins by electrocardiogram (reference value: -35.14 +/- 24.5); type: toxicity, organism-based; settings: in vivo, 0.25 h
Mus musculus [6] = assay: Cardiotoxicity in Kunming mouse assessed as change in heart rate at 20 mg/kg, ip measured after 32 mins by electrocardiogram (reference value: -43.48 +/- 20.81); type: toxicity, organism-based; settings: in vivo
Mus musculus [7] = assay: Cardiotoxicity in Kunming mouse assessed as change in heart rate at 20 mg/kg, ip measured after 5 mins by electrocardiogram (reference value: -14.06 +/- 24.25); type: toxicity, organism-based; settings: in vivo
Mus musculus [8] = assay: Cardiotoxicity in Kunming mouse assessed as change in heart rate at 20 mg/kg, ip measured after 25 mins by electrocardiogram (reference value: -43.17 +/- 15.26); type: toxicity, organism-based; settings: in vivo
Mus musculus [9] = assay: Cardiotoxicity in Kunming mouse assessed as change in heart rate at 20 mg/kg, ip measured after 16 mins by electrocardiogram (reference value: -38.67 +/- 10.18); type: toxicity, organism-based; settings: in vivo
Mus musculus [10] = assay: Cardiotoxicity in Kunming mouse assessed as change in heart rate at 20 mg/kg, ip measured after 9 mins by electrocardiogram (reference value: -31.96 +/- 17.01); type: toxicity, organism-based; settings: in vivo, 0.15 h
Mus musculus [11] = assay: Cardiotoxicity in Kunming mouse assessed as change in heart rate at 20 mg/kg, ip measured after 10 mins by electrocardiogram (reference value: -34.85 +/- 19.78); type: toxicity, organism-based; settings: in vivo
Mus musculus [12] = assay: Cardiotoxicity in Kunming mouse assessed as change in heart rate at 20 mg/kg, ip measured after 35 mins by electrocardiogram (reference value: -31.81 +/- 27.31); type: toxicity, organism-based; settings: in vivo
Mus musculus [13] = assay: Cardiotoxicity in Kunming mouse assessed as change in heart rate at 20 mg/kg, ip measured after 2 mins by electrocardiogram (reference value: -16.36 +/- 11.14); type: toxicity, organism-based; settings: in vivo
Mus musculus [14] = assay: Cardiotoxicity in Kunming mouse assessed as change in heart rate at 20 mg/kg, ip measured after 34 mins by electrocardiogram (reference value: -35 +/- 23.88); type: toxicity, organism-based; settings: in vivo
Mus musculus [15] = assay: Cardiotoxicity in Kunming mouse assessed as change in heart rate at 20 mg/kg, ip measured after 33 mins by electrocardiogram (reference value: -39.12 +/- 24.73); type: toxicity, organism-based; settings: in vivo, 0.55 h
Acetylcholinesterase [16] = biological target: Acetylcholinesterase (Electrophorus electricus, UniProt O42275); assay: Inhibition of electric eel AChE using S-acetylthiocholine iodide as substrate preincubated for 60 mins followed by substrate addition measured after 5 mins by Ellman's method
Mus musculus [17] = assay: Cardiotoxicity in Kunming mouse assessed as change in heart rate at 20 mg/kg, ip measured after 18 mins by electrocardiogram (reference value: -37.61 +/- 15); type: toxicity, organism-based; settings: in vivo, 0.3 h
Mus musculus [18] = assay: Cardiotoxicity in Kunming mouse assessed as change in heart rate at 20 mg/kg, ip measured after 13 mins by electrocardiogram (reference value: -37.85 +/- 14.54); type: toxicity, organism-based; settings: in vivo
Cholinesterase [19] = biological target: T1, Cholinesterase (Equus caballus, UniProt P81908); assay: Irreversible inhibition of equine serum BuChE assessed as second order carbamylation rate constant using S-butyrylthiocholine iodide as substrate preincubated up to 45 mins followed by substrate addition measured after 5 mins
Procedure, shortened: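 Equine BChE, pH 8, 37°C, was preincubated for 1, 2, 4, 8, 15, 30 and 45 min with inhibitor at 1×10^-7 to 5×10^-6 M (seven levels). Residual activity was read by Ellman with BTCh and normalised to a water control at each time. kobs came from a one-phase exponential decay fit; k_I1 came from the linear kobs versus concentration relation.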

Cholinesterase [20] = biological target: T1, Cholinesterase; assay: Inhibition of equine serum BuChE using S-butyrylthiocholine iodide as substrate preincubated for 60 mins followed by substrate addition measured after 5 mins by Ellman's method
Procedure, shortened: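 Equine serum BChE (0.1 U/mL) in 100 mM sodium phosphate, pH 8, was preincubated at 37°C for 60 min with seven inhibitor concentrations (top 1×10^-5 M; stocks in acetonitrile:water 1:9). Added mix contained BTCh 2.5 mM and DTNB 3.4 mM. A412 was read for 5 min at 37°C, with enzyme-free blank subtracted. Triplicates.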

Mus musculus [21] = assay: Cardiotoxicity in Kunming mouse assessed as change in heart rate at 20 mg/kg, ip measured after 29 mins by electrocardiogram (reference value: -47.2 +/- 24.77); type: toxicity, organism-based; settings: in vivo
Acetylcholinesterase [22] = biological target: Acetylcholinesterase (Homo sapiens, UniProt P22303); assay: Inhibition of human erythrocytes AChE using S-acetylthiocholine iodide as substrate preincubated for 60 mins followed by substrate addition measured after 5 mins by Ellman's method
Cholinesterase [23] = biological target: Cholinesterase (Homo sapiens, UniProt P06276); assay: Irreversible inhibition of human plasma BuChE assessed as second order carbamylation rate constant using S-butyrylthiocholine iodide as substrate preincubated up to 45 mins followed by substrate addition measured after 5 mins
Procedure, shortened: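 Diluted human plasma BChE was preincubated for 1–45 min with inhibitor at 5×10^-9, 1×10^-8, 2.5×10^-8 and 5×10^-8 M. Residual Ellman activity with BTCh at pH 8 was normalised to a water control. kobs came from a one-phase exponential fit; k_I1 came from the slope of kobs versus concentration.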

Mus musculus [24] = assay: Cardiotoxicity in Kunming mouse assessed as change in heart rate at 20 mg/kg, ip measured after 27 mins by electrocardiogram (reference value: -44.4 +/- 23.19); type: toxicity, organism-based; settings: in vivo, 0.45 h
Mus musculus [25] = assay: Cardiotoxicity in Kunming mouse assessed as change in heart rate at 20 mg/kg, ip measured after 20 mins by electrocardiogram (reference value: -40.16 +/- 13.12); type: toxicity, organism-based; settings: in vivo
Mus musculus [26] = assay: Cardiotoxicity in Kunming mouse assessed as change in heart rate at 20 mg/kg, ip measured after 7 mins by electrocardiogram (reference value: -25.9 +/- 22.08); type: toxicity, organism-based; settings: in vivo
Mus musculus [27] = assay: Cardiotoxicity in Kunming mouse assessed as change in heart rate at 20 mg/kg, ip measured after 21 mins by electrocardiogram (reference value: -40.23 +/- 16.21); type: toxicity, organism-based; settings: in vivo, 0.35 h
Mus musculus [28] = assay: Cardiotoxicity in Kunming mouse assessed as change in heart rate at 20 mg/kg, ip measured after 19 mins by electrocardiogram (reference value: -38.67 +/- 13.91); type: toxicity, organism-based; settings: in vivo
Mus musculus [29] = assay: Cardiotoxicity in Kunming mouse assessed as change in heart rate at 20 mg/kg, ip measured after 17 mins by electrocardiogram (reference value: -38.32 +/- 10.76); type: toxicity, organism-based; settings: in vivo

T1 sequence (P81908 whole entry): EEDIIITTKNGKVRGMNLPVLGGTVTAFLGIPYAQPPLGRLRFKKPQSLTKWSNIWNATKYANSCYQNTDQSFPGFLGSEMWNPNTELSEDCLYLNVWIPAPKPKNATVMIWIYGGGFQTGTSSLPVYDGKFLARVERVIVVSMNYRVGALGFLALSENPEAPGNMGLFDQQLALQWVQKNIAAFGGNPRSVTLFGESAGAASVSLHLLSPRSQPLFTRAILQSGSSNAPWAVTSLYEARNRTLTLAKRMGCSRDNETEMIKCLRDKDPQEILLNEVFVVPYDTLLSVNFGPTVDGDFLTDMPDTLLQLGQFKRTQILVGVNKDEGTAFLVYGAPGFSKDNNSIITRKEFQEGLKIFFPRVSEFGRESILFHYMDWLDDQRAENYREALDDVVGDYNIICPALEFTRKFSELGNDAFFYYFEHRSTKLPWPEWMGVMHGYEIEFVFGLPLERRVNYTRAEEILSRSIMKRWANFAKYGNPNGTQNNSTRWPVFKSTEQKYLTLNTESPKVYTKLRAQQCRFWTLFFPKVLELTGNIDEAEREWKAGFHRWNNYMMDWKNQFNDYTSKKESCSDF
Sequence of Acetylcholinesterase (Homo sapiens, UniProt P22303) (P22303 whole entry): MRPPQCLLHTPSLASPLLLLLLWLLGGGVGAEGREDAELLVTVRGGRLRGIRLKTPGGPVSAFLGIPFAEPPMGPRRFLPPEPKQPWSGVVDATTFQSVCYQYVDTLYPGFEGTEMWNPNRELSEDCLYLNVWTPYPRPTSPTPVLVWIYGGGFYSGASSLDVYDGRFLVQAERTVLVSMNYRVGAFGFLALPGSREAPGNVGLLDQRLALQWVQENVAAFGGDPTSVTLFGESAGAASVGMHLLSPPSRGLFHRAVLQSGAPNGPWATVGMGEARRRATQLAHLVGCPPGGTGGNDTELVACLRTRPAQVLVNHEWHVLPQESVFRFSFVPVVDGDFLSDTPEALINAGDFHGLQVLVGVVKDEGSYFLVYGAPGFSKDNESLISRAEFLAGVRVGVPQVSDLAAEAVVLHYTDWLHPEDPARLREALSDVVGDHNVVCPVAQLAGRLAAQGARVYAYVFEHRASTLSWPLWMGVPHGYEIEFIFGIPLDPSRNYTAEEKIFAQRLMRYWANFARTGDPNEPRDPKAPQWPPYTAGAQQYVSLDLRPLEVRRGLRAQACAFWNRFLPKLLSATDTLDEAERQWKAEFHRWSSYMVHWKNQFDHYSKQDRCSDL
Sequence of Acetylcholinesterase (Electrophorus electricus, UniProt O42275) (O42275 whole entry): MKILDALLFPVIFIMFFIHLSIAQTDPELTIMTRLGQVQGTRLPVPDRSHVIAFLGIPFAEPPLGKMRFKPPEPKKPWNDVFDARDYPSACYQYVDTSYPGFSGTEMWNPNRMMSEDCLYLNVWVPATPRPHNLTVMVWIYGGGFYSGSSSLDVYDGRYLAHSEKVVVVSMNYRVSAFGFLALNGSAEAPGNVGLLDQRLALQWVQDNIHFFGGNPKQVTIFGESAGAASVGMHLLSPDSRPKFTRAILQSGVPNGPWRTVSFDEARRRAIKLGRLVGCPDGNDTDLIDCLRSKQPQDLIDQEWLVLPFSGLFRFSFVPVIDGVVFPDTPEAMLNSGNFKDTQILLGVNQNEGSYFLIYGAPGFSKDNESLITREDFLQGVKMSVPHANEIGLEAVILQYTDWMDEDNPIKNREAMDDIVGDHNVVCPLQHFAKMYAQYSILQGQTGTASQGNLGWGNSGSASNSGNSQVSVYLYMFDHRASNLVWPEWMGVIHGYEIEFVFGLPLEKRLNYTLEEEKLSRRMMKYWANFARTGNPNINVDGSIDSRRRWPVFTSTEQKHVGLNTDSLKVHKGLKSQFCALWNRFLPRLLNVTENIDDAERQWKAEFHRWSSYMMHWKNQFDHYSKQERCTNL
Sequence of Cholinesterase (Homo sapiens, UniProt P06276) (P06276 whole entry): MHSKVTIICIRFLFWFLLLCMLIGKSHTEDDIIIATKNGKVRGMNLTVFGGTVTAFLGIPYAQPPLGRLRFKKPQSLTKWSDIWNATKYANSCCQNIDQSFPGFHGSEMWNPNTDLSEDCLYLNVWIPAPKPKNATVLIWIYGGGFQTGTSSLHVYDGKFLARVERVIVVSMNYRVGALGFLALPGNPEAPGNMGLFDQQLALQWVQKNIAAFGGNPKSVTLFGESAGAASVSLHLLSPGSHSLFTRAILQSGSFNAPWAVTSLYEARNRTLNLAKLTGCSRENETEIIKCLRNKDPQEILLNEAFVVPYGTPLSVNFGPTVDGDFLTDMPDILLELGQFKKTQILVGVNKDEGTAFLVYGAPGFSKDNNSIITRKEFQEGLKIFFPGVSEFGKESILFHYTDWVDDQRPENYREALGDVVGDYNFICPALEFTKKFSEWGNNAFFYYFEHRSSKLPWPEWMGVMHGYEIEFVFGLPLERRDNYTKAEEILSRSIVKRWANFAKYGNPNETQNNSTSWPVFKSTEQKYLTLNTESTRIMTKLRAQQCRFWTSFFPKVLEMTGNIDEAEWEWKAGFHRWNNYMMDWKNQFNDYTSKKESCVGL

| SMILES | Activity (Mus musculus [1]) | Activity (Mus musculus [2]) | Activity (Mus musculus [3]) | Activity (Mus musculus [4]) | Activity (Mus musculus [5]) | Activity (Mus musculus [6]) | Activity (Mus musculus [7]) | Activity (Mus musculus [8]) | Activity (Mus musculus [9]) | Activity (Mus musculus [10]) | Activity (Mus musculus [11]) | Activity (Mus musculus [12]) | Activity (Mus musculus [13]) | Activity (Mus musculus [14]) | Activity (Mus musculus [15]) | IC50 (Acetylcholinesterase [16]) | Activity (Mus musculus [17]) | Activity (Mus musculus [18]) | Ki (Cholinesterase [19]) | IC50 (Cholinesterase [20]) | other results |
| --- | --- | --- | --- | --- | --- | --- | --- | --- | --- | --- | --- | --- | --- | --- | --- | --- | --- | --- | --- | --- | --- |
| CCC(C)(C)NCC(O)c1cc(OC(=O)N(C)C)cc(OC(=O)N(C)C)c1.Cl (configuration not stated) | -41.98 bpm | -37.65 bpm | -42.44 bpm | -42.92 bpm | -49.12 bpm | -36.77 bpm | -28.9 bpm | -44.42 bpm | -42.02 bpm | -34.87 bpm | -40.41 bpm | -37.47 bpm | -21.23 bpm | -37.47 bpm | -39.88 bpm | > 100 µM | -38.45 bpm | -43.71 bpm | 1.42 ×10⁵ /M/min | 0.126 µM | Activity (Mus musculus [21]): -37.74 bpm; IC50 (Acetylcholinesterase [22]): > 10 µM; Ki (Cholinesterase [23]): 60 ×10⁵ /M/min; Activity (Mus musculus [24]): -32.47 bpm; Activity (Mus musculus [25]): -40.62 bpm; Activity (Mus musculus [26]): -33.53 bpm; Activity (Mus musculus [27]): -41.83 bpm; Activity (Mus musculus [28]): -41.43 bpm; Activity (Mus musculus [29]): -40.25 bpm |
| CCN(C)C(=O)Oc1cc(OC(=O)N(C)CC)cc(C(O)CNC(C)(C)CC)c1.Cl (configuration not stated) | 0.52 bpm | 1.28 bpm | -0.88 bpm | 3.13 bpm | -2.32 bpm | -1.37 bpm | 0.25 bpm | -0.22 bpm | 3.92 bpm | -5.8 bpm | -6.25 bpm | -11.4 bpm | -1.28 bpm | -5.5 bpm | -2.93 bpm | > 100 µM | 5.47 bpm | -3.93 bpm | 1.49 ×10⁵ /M/min | 0.116 µM | Activity (Mus musculus [21]): -5.1 bpm; IC50 (Acetylcholinesterase [22]): > 10 µM; Ki (Cholinesterase [23]): 73.3 ×10⁵ /M/min; Activity (Mus musculus [24]): -4.43 bpm; Activity (Mus musculus [25]): 0.13 bpm; Activity (Mus musculus [26]): -3.03 bpm; Activity (Mus musculus [27]): 0.05 bpm; Activity (Mus musculus [28]): 2.88 bpm; Activity (Mus musculus [29]): 4.98 bpm |
| CN(C)C(=O)Oc1cc(OC(=O)N(C)C)cc(C(O)CNC(C)(C)C)c1 (configuration not stated) [BAMBUTEROL] | 48.77 bpm | -13.49 bpm | 11.92 bpm | 29.39 bpm | 53.3 bpm | -2.09 bpm | 17.67 bpm | 30.43 bpm | 57.32 bpm | 0.55 bpm | -0.24 bpm | -2.92 bpm | -2.66 bpm | -6.04 bpm | 4.05 bpm | > 100 µM | 32.35 bpm | 15.31 bpm | 1.44 ×10⁵ /M/min | 0.119 µM | Activity (Mus musculus [21]): -23.87 bpm; IC50 (Acetylcholinesterase [22]): > 10 µM; Ki (Cholinesterase [23]): 77.7 ×10⁵ /M/min; Activity (Mus musculus [24]): -1.54 bpm; Activity (Mus musculus [25]): 34.4 bpm; Activity (Mus musculus [26]): 16.59 bpm; Activity (Mus musculus [27]): 32.75 bpm; Activity (Mus musculus [28]): 38.36 bpm; Activity (Mus musculus [29]): 45.59 bpm |
